Source: ChEMBL document CHEMBL1135300, “The mechanism of the irreversible inhibition of estrone sulfatase (ES) through the consideration of a range of methane- and amino-sulfonate-based compounds” (Bioorg Med Chem Lett, 2002)

These compounds were tested against T1, Steryl-sulfatase (Homo sapiens) (UniProt P08842) (assay: In vitro inhibition of estrone sulfatase at 1 mM.).
T1 sequence (whole entry): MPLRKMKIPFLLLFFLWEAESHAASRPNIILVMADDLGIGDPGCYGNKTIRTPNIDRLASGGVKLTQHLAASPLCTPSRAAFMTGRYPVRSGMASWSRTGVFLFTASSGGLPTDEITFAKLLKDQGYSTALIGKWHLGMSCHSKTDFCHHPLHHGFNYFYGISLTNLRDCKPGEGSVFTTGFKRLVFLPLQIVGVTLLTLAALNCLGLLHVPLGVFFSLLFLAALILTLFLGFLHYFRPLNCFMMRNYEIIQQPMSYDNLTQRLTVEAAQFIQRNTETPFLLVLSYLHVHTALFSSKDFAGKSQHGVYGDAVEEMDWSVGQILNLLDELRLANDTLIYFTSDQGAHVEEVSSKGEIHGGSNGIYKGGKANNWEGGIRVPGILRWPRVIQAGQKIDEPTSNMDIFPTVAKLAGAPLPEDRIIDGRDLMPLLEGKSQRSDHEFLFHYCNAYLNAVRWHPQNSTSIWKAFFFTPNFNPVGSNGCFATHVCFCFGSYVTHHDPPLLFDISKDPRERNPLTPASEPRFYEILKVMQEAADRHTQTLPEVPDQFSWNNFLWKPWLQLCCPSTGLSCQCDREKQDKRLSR
Procedure, shortened: (§1)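 ³H-estrone sulfate (750,000 dpm per tube) with inhibitors from ethanol stock, ethanol evaporated under nitrogen. Placental microsomes in 0.05 M Tris–HCl, pH 7.2, were prewarmed 5 min at 37 °C, then added; 1 mL total, incubated 20 min at 37 °C. Toluene quench, extraction, and scintillation counting of product. Triplicates; no-inhibitor controls; boiled-microsome blanks.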

| Compound | inhibition |
| --- | --- |
| NS(=O)(=O)Oc1cccc(I)c1 | 89.4% |
| Cc1cccc(OS(N)(=O)=O)c1 | 39.5% |
| CCCCCCCCCCCCOS(C)(=O)=O | 17% |
| CCCCCCCCCOS(C)(=O)=O | 28% |
| NS(=O)(=O)Oc1cccc(F)c1 | 79.6% |
| NS(=O)(=O)Oc1ccc(Cl)cc1 | 37.6% |
| NS(=O)(=O)Oc1cccc([N+](=O)[O-])c1 | 90.4% |
| Cc1ccc(OS(N)(=O)=O)cc1 | 27.4% |
| NS(=O)(=O)OCCCl | 15% |
| NS(=O)(=O)Oc1cccc(Br)c1 | 75.1% |
| NS(=O)(=O)Oc1ccc(I)cc1 | 66% |
| N#Cc1cccc(OS(N)(=O)=O)c1 | 84.3% |
| NS(=O)(=O)Oc1cccc(Cl)c1 | 62% |
| NS(=O)(=O)OCC(Cl)(Cl)Cl | 60% |
| NS(=O)(=O)Oc1ccc([N+](=O)[O-])cc1 | 82.5% |
| N#Cc1ccc(OS(N)(=O)=O)cc1 | 74.4% |
| NS(=O)(=O)Oc1ccccc1 [PHENYLSULFAMATE] | 29.7% |
| NS(=O)(=O)Oc1ccc(Br)cc1 | 50.8% |
| NS(=O)(=O)Oc1ccc(F)cc1 | 37% |
| NS(=O)(=O)OCC(Cl)Cl | 30% |

The compounds below were run against T2, Steryl-sulfatase (Homo sapiens, UniProt P08842) (assay: In vitro inhibition of estrone sulfatase.).
T2 sequence (P08842 whole entry): T1 sequence (whole entry)
Procedure, shortened: as §1

| Compound | IC50 |
| --- | --- |
| NS(=O)(=O)Oc1cccc(I)c1 | 120 uM l-1 |
| Cc1cccc(OS(N)(=O)=O)c1 | 2089 uM l-1 |
| NS(=O)(=O)Oc1cccc(F)c1 | 2089 uM l-1 |
| NS(=O)(=O)Oc1ccc(Cl)cc1 | 1585 uM l-1 |
| NS(=O)(=O)Oc1cccc([N+](=O)[O-])c1 | 120 uM l-1 |
| Cc1ccc(OS(N)(=O)=O)cc1 | > 10000 uM l-1 |
| NS(=O)(=O)Oc1cccc(Br)c1 | 257 uM l-1 |
| NS(=O)(=O)Oc1ccc(I)cc1 | 560 uM l-1 |
| N#Cc1cccc(OS(N)(=O)=O)c1 | 191 uM l-1 |
| NS(=O)(=O)Oc1cccc(Cl)c1 | 537 uM l-1 |
| NS(=O)(=O)OCC(Cl)(Cl)Cl | 750 uM l-1 |
| NS(=O)(=O)Oc1ccc([N+](=O)[O-])cc1 | 330 uM l-1 |
| N#Cc1ccc(OS(N)(=O)=O)cc1 | 300 uM l-1 |
| NS(=O)(=O)Oc1ccccc1 [PHENYLSULFAMATE] | > 10000 uM l-1 |
| NS(=O)(=O)Oc1ccc(Br)cc1 | 912 uM l-1 |
| NS(=O)(=O)Oc1ccc(F)cc1 | 537 uM l-1 |

What follows are compounds tested against T1, Steryl-sulfatase (Homo sapiens) (assay: In vitro inhibition of estrone sulfatase at 10 mM.).
Procedure, shortened: as §1

| Compound | inhibition |
| --- | --- |
| CCCCCCCCCOS(N)(=O)=O | 0% |
| CCCCCCCOS(N)(=O)=O | 0% |
| CCCCCCCCOS(N)(=O)=O | 0% |
